Here are results for eight compounds from ChEMBL document CHEMBL1136225, “Selective 3-amino-2-pyridinone acetamide thrombin inhibitors incorporating weakly basic partially saturated heterobicyclic P1-arginine mimetics” (Bioorg Med Chem Lett, 2003).

Some results are limits rather than exact numbers.

The target of data set [1] is Coagulation factor X (Homo sapiens, UniProt P00742). Kind of data set: Inhibitory activity against coagulation factor X. The method in brief:
(§1)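 Amidolytic enzyme assays with chromogenic substrates for thrombin, trypsin and factor Xa; Ki derived from IC50 by Cheng–Prusoff, or from reaction velocity equations with and without inhibitor using the relevant Km.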

The species named for data set [2] is Homo sapiens. Kind of data set: Concentration required to double the activated partial thromboplastin time in human plasma. It is filed as functional. The method in brief: (§2)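 Standard clotting assays (APTT, PT and TT) run in human plasma; value is the inhibitor concentration required to double each clotting time.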
For data set [3], the species on record is Homo sapiens. Put plainly: Concentration required to double the prothrombin time in human plasma. It is filed as functional. In short, it runs like this: as §2
The species named for data set [4] is Homo sapiens. Put plainly: Concentration required to double the thrombin time in human plasma. It is filed as functional. In short, it runs like this:
as §2

Data set [5] has as its target Prothrombin (Homo sapiens, UniProt P00734). Put plainly: Inhibitory activity against thrombin. The method in brief: as §1
Data set [6] in a line: pKa value was determined. In kind it is physicochemical.
For data set [7], the target named is T1, Serine protease 1 (Bos taurus, UniProt P00760).
T1 sequence (P00760 whole entry): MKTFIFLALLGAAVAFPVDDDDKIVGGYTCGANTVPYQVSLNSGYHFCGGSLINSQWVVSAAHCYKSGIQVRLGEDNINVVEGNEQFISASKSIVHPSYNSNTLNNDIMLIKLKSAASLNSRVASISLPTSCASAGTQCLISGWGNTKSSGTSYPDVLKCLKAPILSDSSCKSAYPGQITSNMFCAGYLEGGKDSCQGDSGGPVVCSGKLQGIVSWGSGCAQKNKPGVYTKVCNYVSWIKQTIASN
Put plainly: Inhibitory activity against Trypsin. The method in brief: as §1

Data set [8] deals with T2, Serine protease 1 (Bos taurus) (UniProt P00760).
T2 sequence (whole entry): T1 sequence (P00760 whole entry)
Put plainly: Selectivity for inhibition of thrombin to that of trypsin. In short, it runs like this: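 Selectivity expressed as Ki(trypsin)/Ki(thrombin), with both Ki values from chromogenic-substrate amidolytic assays.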

For data set [9], the target named is T1, Serine protease 1. Put plainly: Inhibitory activity was evaluated against Trypsin; Inactive. The method in brief:
as §1

For data set [10], the target named is T1, Serine protease 1. Put plainly: Inhibitory activity against Trypsin; Inactive. In short, it runs like this:
as §1

Sequence of Coagulation factor X (P00742 41-179 limits assumed): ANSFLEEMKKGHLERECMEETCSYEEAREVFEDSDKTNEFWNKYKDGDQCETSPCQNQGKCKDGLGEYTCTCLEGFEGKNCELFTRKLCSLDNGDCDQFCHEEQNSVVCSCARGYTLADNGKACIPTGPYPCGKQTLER
Sequence of Coagulation factor X (P00742 235-488 limits assumed): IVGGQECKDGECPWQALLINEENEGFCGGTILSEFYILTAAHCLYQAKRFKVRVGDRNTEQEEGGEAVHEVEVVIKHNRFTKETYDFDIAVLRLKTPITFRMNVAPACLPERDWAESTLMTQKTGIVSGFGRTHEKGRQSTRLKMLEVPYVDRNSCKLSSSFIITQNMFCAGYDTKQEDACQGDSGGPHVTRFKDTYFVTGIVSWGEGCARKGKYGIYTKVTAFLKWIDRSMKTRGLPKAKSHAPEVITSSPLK

With `Cc1ccc(NS(=O)(=O)Cc2ccccc2)c(=O)n1CC(=O)NCC1CCc2nc(N)sc2C1` (stereo unspecified), the Ki in data set [1] is 106 µM; in data set [5] it was 2.5 µM. In addition, the Concentration in [2] came out at 121 µM; in data set [3] it was 334 µM; in [4], 44 µM.
The compound `Cc1ccc(NS(=O)(=O)Cc2ccccc2)c(=O)n1CC(=O)NCC1CCc2nn(C)cc2C1` (stereo unspecified) showed a pKa in [6] of 3.6. The figures for the Ki in [1], in data set [5] and in [7] were 95 µM, 11.8 µM and 557 µM, respectively. Also, the Concentration in data set [2] was 318 µM; in data set [3] it was > 400 µM; in data set [4], 105 µM. In [8], the Selectivity turned out to be 47.
In turn, `Cc1ccc(NS(=O)(=O)Cc2ccccc2)c(=O)n1CC(=O)NCC1CCc2n[nH]cc2C1` (stereo unspecified) yielded a pKa in data set [6] of 4. The Ki in data set [1] is 103 µM; in data set [5] it was 0.17 µM; in data set [9], “Not Active”. For the same compound, the Concentration in data set [2] turned out to be 20.5 µM; in [3], 30.6 µM; in data set [4] it was 5.2 µM.
`Cc1ccc(NS(=O)(=O)Cc2ccccc2)c(=O)n1CC(=O)NCc1ccc2[nH]ncc2c1`: the Ki in data set [5] came to 0.0087 µM.
Regarding `Cc1ccc(NS(=O)(=O)Cc2ccccc2)c(=O)n1CC(=O)NCC1CCc2nc(N)ncc2C1` (stereo unspecified), the Ki in data set [1] stood at 87.3 µM; in data set [5], 6.9 µM; in data set [10] it was 640 µM. Moreover, the values for the Concentration in [2], in data set [3] and in data set [4] were 219 µM, > 400 µM and 84 µM, respectively.
In data set [6], `Cc1ccc(NS(=O)(=O)Cc2ccccc2)c(=O)n1CC(=O)NC1CCc2nc(N)sc2C1` (stereo unspecified) had a pKa of 6.1.
Consider `Cc1ccc(NS(=O)(=O)Cc2ccccc2)c(=O)n1CC(=O)NC1CCc2n[nH]cc2C1` (stereo unspecified), for which the pKa in data set [6] is 3.7. Besides, affinity in data set [1] was put at a Ki of 99 µM. For the same compound, the results for the Concentration in data set [2], in data set [3] and in [4] were 272 µM, > 400 µM and 105 µM, respectively. In addition, in [8], the Selectivity amounted to 93.
For `Cc1ccc(NS(=O)(=O)Cc2ccccc2)c(=O)n1CC(=O)NC1CCc2nn(C)cc2C1` (stereo unspecified), the pKa in [6] amounted to 3.2. Further, the results for the Ki in [1] and in data set [7] were 90.2 µM and 807 µM, respectively. The Concentration in data set [2] was > 200 µM; in data set [3], > 400 µM; in data set [4] it was 375 µM. The compound also yielded a Selectivity in data set [8] of 32.
